Measured values published in ChEMBL document CHEMBL1136311, “Growth inhibition activity of thioacetal artemisinin derivatives against human umbilical vein endothelial cells” (Bioorg Med Chem Lett, 2003).

Test system: HUVEC
Experiment: Inhibitory activity against human umbilical vein endothelial cells (HUVEC) was assayed using MTT colorimetric proliferation assay
Assay type: functional, cell-based
In short: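 HUVEC grown in EGM-2 medium with growth factor, seeded at 10,000 cells/well and left 4 h to adhere. Test compounds diluted in the medium were added. Incubation in a 5% CO₂ humidified atmosphere, then viability read by MTT colorimetric proliferation assay. Growth inhibition reported as IC50.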

Structure (SMILES)	IC50 [µM]
CC(=O)S[C@H]1O[C@@H]2O[C@]3(C)CC[C@H]4[C@H](C)CC[C@@H]([C@H]1C)[C@@]24OO3	4.56
C[C@H]1[C@H](S)O[C@@H]2OC3(C)CC[C@H]4[C@H](C)CC[C@@H]1[C@@]24OO3 (single isomer, unassigned)	1.29
C[C@H]1[C@@H]2CC[C@@H](C)[C@@H]3CCC4(C)OO[C@@]23[C@H](O[C@@H]1S(=O)(=O)c1ccccc1)O4 (single isomer, unassigned)	1.74
C[C@@H]1[C@@H]2CC[C@@H](C)[C@@H]3CCC4(C)O[C@@H](O[C@@H]1S(=O)(=O)c1ccccc1)[C@]23O4 (single isomer, unassigned)	> 50
C[C@H]1[C@@H](Sc2ccccc2)O[C@@H]2OC3(C)CC[C@H]4[C@H](C)CC[C@@H]1[C@@]24O3 (single isomer, unassigned)	> 50
C[C@H]1[C@H](Oc2ccccc2)O[C@@H]2OC3(C)CC[C@H]4[C@H](C)CC[C@@H]1[C@@]24OO3 (single isomer, unassigned)	31
C[C@H]1[C@@H](Oc2ccccc2)O[C@@H]2OC3(C)CC[C@H]4[C@H](C)CC[C@@H]1[C@@]24OO3 (single isomer, unassigned)	33.8
C[C@H]1[C@H](S(=O)(=O)c2ccccc2)O[C@@H]2OC3(C)CC[C@H]4[C@H](C)CC[C@@H]1[C@@]24OO3 (single isomer, unassigned)	12.8
C[C@H]1[C@H](Sc2ccccc2)O[C@@H]2OC3(C)CC[C@H]4[C@H](C)CC[C@@H]1[C@@]24OO3 (single isomer, unassigned)	0.93
C[C@@H]1[C@@H]2CC[C@@H](C)[C@@H]3CCC4(C)OO[C@@]23[C@H](O[C@@H]1S(=O)(=O)c1ccccc1)O4 (single isomer, unassigned)	18.2
C[C@H]1[C@@H](Sc2ccccc2)O[C@@H]2OC3(C)CC[C@H]4[C@H](C)CC[C@@H]1[C@@]24OO3 (single isomer, unassigned)	5.24
C[C@@H]1CC[C@H]2[C@@H](C)C(=O)O[C@@H]3O[C@@]4(C)CC[C@@H]1[C@]32OO4 [ARTEMISININ]	> 50
CCO[C@H]1O[C@@H]2O[C@@]3(C)CC[C@H]4[C@H](C)CC[C@@H]([C@H]1C)[C@@]24OO3 [ARTEMOTIL]	> 50
C[C@H]1[C@@H](O)O[C@@H]2O[C@@]3(C)CC[C@H]4[C@H](C)CC[C@@H]1[C@@]24OO3 [ARTENIMOL]	8.91
C[C@@H]1CC[C@H]2[C@@H](C)C(=O)O[C@@H]3O[C@@]4(C)CC[C@@H]1[C@]32O4 [DEOXYARTEMISININ]	> 50
